Assay results collected from several papers.
Compare with care: the assays were run in different laboratories. pEC50, pIC50, pKd, pKi: −log10 of the molar value.
PIP4K2C: Phosphatidylinositol 5-phosphate 4-kinase type-2 gamma (PIP4K2C, Homo sapiens, UniProt Q8TBX8)
LCK: Tyrosine-protein kinase Lck (LCK, Homo sapiens, UniProt P06239)

| Compound | target | assay | conditions | measurement | value |
| --- | --- | --- | --- | --- | --- |
| CC(C)(C)CC(C)(C)c1ccc(O)cc1 | Estrogen receptor beta (ESR2, Homo sapiens, UniProt Q92731) | reporter gene, agonist, luciferase |  | pEC50 | 6.71 |
| Cc1cc2nc3c(=O)[nH]c(=O)nc-3n(C[C@H](O)[C@H](O)[C@H](O)COP(=O)(O)OP(=O)(O)OC[C@H]3O[C@@H](n4cnc5c(N)ncnc54)[C@H](O)[C@@H]3O)c2cc1C | RNA-binding protein Musashi homolog 2 (MSI2, Homo sapiens, UniProt Q96DH6) | binding | lysate | pKd | 7.23 |
| COc1ccc(-c2nsc(NC(=O)[C@@H]3C[C@H]3C)c2C)cc1 | Metabotropic glutamate receptor 2 (GRM2, Homo sapiens, UniProt Q14416) | calcium signal, agonist |  | pEC50 | < 4.60 |
| CC(C)C[C@H](NC(=O)[C@H](Cc1ccccc1)NC(=O)[C@H](Cc1ccc(O)cc1)NC(=O)CNC(=O)[C@H](CCCNC(=N)N)NC(=O)[C@H](CO)NC(=O)[C@H](CCC(N)=O)NC(=O)[C@H](CO)NC(=O)[C@H](C)NC(=O)[C@H](Cc1ccccc1)NC(=O)[C@@H]1CCCN1C(=O)[C@H](CO)NC(=O)[C@H](CCC(N)=O)NC(=O)[C@H](Cc1ccccc1)NC(=O)[C@H](CCC(=O)O)NC(=O)[C@H](CCC(=O)O)NC(=O)[C@H](CC(=O)O)NC(=O)[C@@H](NC(=O)[C@H](CCCNC(=N)N)NC(=O)[C@@H](N)Cc1ccccc1)C(C)C)C(=O)N[C@@H](Cc1ccccc1)C(=O)N[C@@H](CCCNC(=N)N)C(=O)N1CCC[C@H]1C(=O)N[C@@H](CCCNC(=N)N)C(=O)N[C@@H](CC(N)=O)C(N)=O | Neuromedin-U receptor 1 (NMUR1, Homo sapiens, UniProt Q9HB89) | inositol phosphate, agonist |  | pEC50 | 9.91 |
| C[C@@]12CCC(=O)N1c1cc(Nc3ncc(Cl)c(-c4cccc(-c5ccccc5)c4)n3)cnc1OC2 | PIP4K2C | binding |  | pKd | 9.35 |
| C[S+](CC[C@H](N)C(=O)O)C[C@H]1O[C@@H](n2cnc3c(N)ncnc32)[C@H](O)[C@@H]1O (stereo partly drawn) | tRNA (guanine-N(1)-)-methyltransferase (trmD, Escherichia coli, UniProt P0A873) | binding, fluorescence |  | pKd | 5.85 |
| Nc1ncc2c(n1)-c1c([nH]c3ccc(C#CC4CC4)cc13)CCCC2 | PIP4K2C | binding, competition with immobilised ligand |  | pKd | 5.19 |
| c1cncc(-c2cccc(Nc3nccc(NC4CCCCC4)n3)c2)c1 | Tyrosine-protein kinase JAK2, JH1 (JAK2, Homo sapiens, UniProt O60674) | binding, competition with immobilised ligand |  | pKd | 6.59 |
| Cc1cnc(-c2ccc(-c3ccc(NC(=O)Nc4c(F)cc(F)cc4F)cc3F)c3c2C(=O)NC3)[nH]1 | LCK | binding, competition with immobilised ligand |  | pKd | 7.96 |
| CC1(C)[C@@H](O)CC[C@]2(C)[C@H]3C(=O)C=C4[C@@H]5C[C@@](C)(C(=O)O)CC[C@]5(C)CC[C@@]4(C)[C@]3(C)CC[C@@H]12 | Peroxiredoxin-2 (PRDX2, Homo sapiens, UniProt P32119) | binding, SPR |  | pKd | 4.52 |
| CN1CC(Oc2cnc(C#N)cc2-c2ccn3nc(NC(=O)C4CC4)cc3c2)C1 | LCK | enzyme activity, inhibitor |  | pKi | 6.66 |
| COc1ccc2c(Oc3ccc4c(C(=O)Nc5ccccc5N)cccc4c3)ccnc2c1 | Mitogen-activated protein kinase 9 (MAPK9, Homo sapiens, UniProt P45984) | enzyme activity, inhibitor |  | pIC50 | < 6.30 |
